Columns and labels:
UO-31 = test: Cytotoxicity against human UO31 cells at 10 uM after 48 hrs by MTT assay; format: functional; details: UO-31, 48 h, values are per cent of control
Outline: (§1)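 Single-dose screen in the NCI 60-cell-line panel, run according to the Developmental Therapeutics Program protocol (one-dose mean graph). The result is the growth percentage of treated cells relative to untreated control cells.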

LOX IMVI = test: Cytotoxicity against human LOXIMVI cells at 10 uM after 48 hrs by MTT assay; format: functional; details: values are per cent of control
Outline: (§2)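 Single-dose screen on the NCI 60-cell-line panel, run to the Developmental Therapeutics Program protocol (one-dose mean graph). Each value is the growth percentage of treated cells against untreated control cells.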

M14 = test: Cytotoxicity against human M14 cells at 10 uM after 48 hrs by MTT assay; format: functional; details: M14, 48 h, values are per cent of control; outline: as §2
Malme-3M = test: Cytotoxicity against human MALME3M cells at 10 uM after 48 hrs by MTT assay; format: functional; details: values are per cent of control; outline: as §2
SK-MEL-2 = test: Cytotoxicity against human SK-MEL-2 cells at 10 uM after 48 hrs by MTT assay; format: functional; details: SK-MEL-2, 48 h, values are per cent of control; outline: as §2
SK-MEL-28 = test: Cytotoxicity against human SK-MEL-28 cells at 10 uM after 48 hrs by MTT assay; format: functional; details: SK-MEL-28, 48 h, values are per cent of control; outline: as §2
SK-MEL-5 = test: Cytotoxicity against human SK-MEL-5 cells at 10 uM after 48 hrs by MTT assay; format: functional; details: SK-MEL-5, 48 h, values are per cent of control; outline: as §2
UACC-62 = test: Cytotoxicity against human UACC62 cells at 10 uM after 48 hrs by MTT assay; format: functional; details: UACC-62, 48 h, values are per cent of control; outline: as §1
SF-268 = test: Cytotoxicity against human SF268 cells at 10 uM after 48 hrs by MTT assay; format: functional; details: SF-268, 48 h, values are per cent of control; outline: as §2
SNB-19 = test: Cytotoxicity against human SNB19 cells at 10 uM after 48 hrs by MTT assay; format: functional; details: SNB-19, 48 h, values are per cent of control; outline: as §2
[1] = Cytotoxicity against human H1299 cells at 100 uM after 48 hrs by MTT assay realtive to control; format: functional; details: NCI-H1299, 48 h
Outline: (§3)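 H1299 non-small-cell lung cells were kept in RPMI 1640 with 10% FBS and penicillin/streptomycin at 37 °C under 5% CO2. About 2 × 10^3 cells per well were pre-incubated for 24 h. Compound was added from freshly made DMSO solution diluted in complete medium and left for 48 h. MTT was then added for 4 h at 37 °C, followed by 20% SDS/50% DMF lysis buffer for 16 h at 37 °C, and absorbance read at 550 nm.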

[2] = Cytotoxicity against human H1299 cells at 10 uM after 48 hrs by MTT assay realtive to control; format: functional; details: NCI-H1299, 48 h; outline: as §3
[3] = Cytotoxicity against human TERT immortalized BJ1 cells at 1 uM after 48 hrs by MTT assay relative to control; format: cell-based, BJ
Outline: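 hTERT-immortalized BJ1 fibroblasts were grown in DMEM with 10% FCS, 1 mM pyruvate and 4 mM […]. Cells (about 2 × 10^3 per well) were seeded and held 24 h at 37 °C. Compounds were freshly dissolved in DMSO, diluted into medium and left on the cells 48 h. MTT was added for 4 h, then SDS/DMF lysis buffer for 16 h. Absorbance was read at 550 nm and expressed relative to untreated cells (100%).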

NCI-H226 = test: Cytotoxicity against human NCI-H226 cells at 10 uM after 48 hrs by MTT assay; format: functional; details: NCI-H226, 48 h; outline: as §2
KM12 = test: Cytotoxicity against human KM12 cells at 10 uM after 48 hrs by MTT assay; format: functional; details: KM12, 48 h; outline: as §2
SW-620 = test: Cytotoxicity against human SW620 cells at 10 uM after 48 hrs by MTT assay; format: functional; details: SW-620, 48 h, values are per cent of control; outline: as §1
BT-549 = test: Cytotoxicity against human BT549 cells at 10 uM after 48 hrs by MTT assay; format: functional; details: BT-549, 48 h; outline: as §2
Hs-578T = test: Cytotoxicity against human HS578T cells at 10 uM after 48 hrs by MTT assay; format: functional; details: values are per cent of control; outline: as §2
MDA-MB-231 = test: Cytotoxicity against human MDA-MB-231/ATCC cells at 10 uM after 48 hrs by MTT assay; format: functional; details: MDA-MB-231, 48 h; outline: as §2
MDA-MB-435 = test: Cytotoxicity against human MDA-MB-435 cells at 10 uM after 48 hrs by MTT assay; format: functional; details: MDA-MB-435, 48 h; outline: as §2
NCI/ADR-RES = test: Cytotoxicity against human NCI/ADR-RES cells at 10 uM after 48 hrs by MTT assay; format: functional; outline: as §2
T47D = test: Cytotoxicity against human T47D cells at 10 uM after 48 hrs by MTT assay; format: functional; outline: as §1
OVCAR-4 = test: Cytotoxicity against human OVCAR4 cells at 10 uM after 48 hrs by MTT assay; format: functional; details: OVCAR-4, 48 h; outline: as §2
OVCAR-5 = test: Cytotoxicity against human OVCAR5 cells at 10 uM after 48 hrs by MTT assay; format: functional; details: OVCAR-5, 48 h; outline: as §2
SK-OV-3 = test: Cytotoxicity against human SKOV3 cells at 10 uM after 48 hrs by MTT assay; format: functional; details: SK-OV-3, 48 h; outline: as §2
HL-60 = test: Cytotoxicity against human HL60 cells at 10 uM after 48 hrs by MTT assay; format: functional; details: HL-60, 48 h; outline: as §2
A498 = test: Cytotoxicity against human A498 cells at 10 uM after 48 hrs by MTT assay; format: functional; details: A498, 48 h; outline: as §2
ACHN = test: Cytotoxicity against human ACHN cells at 10 uM after 48 hrs by MTT assay; format: functional; outline: as §2
HCT-29 = test: Growth percent of human HCT29 cells at 10 uM after 48 hrs by MTT assay; details: HCT-29, 48 h
NCI-H522 = test: Growth percent of human NCI-H522 cells at 10 uM after 48 hrs by MTT assay; details: NCI-H522, 48 h
[4] = target: T1, Telomerase reverse transcriptase (Homo sapiens, UniProt O14746); test: Effect on human TERT expressed in BJ1 cells at 1 uM after 24 hrs by SEAP assay realtive to control; details: BJ
T1 sequence (O14746 whole entry): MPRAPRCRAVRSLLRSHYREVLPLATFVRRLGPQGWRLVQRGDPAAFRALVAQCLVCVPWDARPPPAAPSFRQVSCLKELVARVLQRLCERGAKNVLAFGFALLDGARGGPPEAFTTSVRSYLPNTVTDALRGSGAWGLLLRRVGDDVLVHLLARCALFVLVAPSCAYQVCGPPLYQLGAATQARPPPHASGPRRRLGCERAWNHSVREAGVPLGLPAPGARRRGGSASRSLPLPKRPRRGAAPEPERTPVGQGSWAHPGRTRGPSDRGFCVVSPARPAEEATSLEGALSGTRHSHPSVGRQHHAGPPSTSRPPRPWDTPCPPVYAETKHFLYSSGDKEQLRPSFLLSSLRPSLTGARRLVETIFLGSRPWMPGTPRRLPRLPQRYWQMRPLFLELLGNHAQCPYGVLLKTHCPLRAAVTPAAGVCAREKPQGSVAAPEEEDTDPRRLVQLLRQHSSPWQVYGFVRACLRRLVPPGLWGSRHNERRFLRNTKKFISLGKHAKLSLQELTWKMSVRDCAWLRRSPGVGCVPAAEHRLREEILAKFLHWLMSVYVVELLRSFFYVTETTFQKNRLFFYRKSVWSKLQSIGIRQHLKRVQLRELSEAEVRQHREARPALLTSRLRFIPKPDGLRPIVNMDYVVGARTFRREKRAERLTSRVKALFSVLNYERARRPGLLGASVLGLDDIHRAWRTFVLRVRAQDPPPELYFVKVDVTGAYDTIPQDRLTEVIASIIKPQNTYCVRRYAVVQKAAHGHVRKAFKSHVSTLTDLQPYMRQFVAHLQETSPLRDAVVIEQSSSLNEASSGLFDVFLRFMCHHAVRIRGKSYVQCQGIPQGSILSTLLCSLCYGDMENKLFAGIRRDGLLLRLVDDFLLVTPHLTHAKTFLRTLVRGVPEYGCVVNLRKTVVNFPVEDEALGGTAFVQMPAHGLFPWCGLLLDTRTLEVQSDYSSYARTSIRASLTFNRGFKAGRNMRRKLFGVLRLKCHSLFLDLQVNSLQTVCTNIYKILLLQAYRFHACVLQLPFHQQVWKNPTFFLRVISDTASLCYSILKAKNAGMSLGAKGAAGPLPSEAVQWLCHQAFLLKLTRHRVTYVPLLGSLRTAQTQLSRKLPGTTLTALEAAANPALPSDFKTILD

[5] = target: T1, Telomerase reverse transcriptase; test: Effect on human TERT expressed in H1299 cells at 1 uM after 24 hrs by SEAP assay relative to control
[6] = target: T1, Telomerase reverse transcriptase; test: Effect on human TERT expressed in BJ1 cells at 100 uM after 24 hrs by SEAP assay relative to control; details: BJ
HCC 2998 = test: Growth percent of human HCC2998 cells at 10 uM after 48 hrs by MTT assay; details: HCC 2998, 48 h

Compound	growth, % of control at 10 µM (UO-31)	growth, % of control at 10 µM (LOX IMVI)	growth, % of control at 10 µM (M14)	growth, % of control at 10 µM (Malme-3M)	growth, % of control at 10 µM (SK-MEL-2)	growth, % of control at 10 µM (SK-MEL-28)	growth, % of control at 10 µM (SK-MEL-5)	growth, % of control at 10 µM (UACC-62)	growth, % of control at 10 µM (SF-268)	growth, % of control at 10 µM (SNB-19)	viability at 100 µM [1]	viability at 10 µM [2]	viability at 48 h, 1 µM [3]	growth, % of control at 10 µM (SW-620)	growth percent at 10 µM (BT-549)	growth, % of control at 10 µM (Hs-578T)	growth percent at 10 µM (MDA-MB-231)	growth percent at 10 µM (MDA-MB-435)	growth percent at 10 µM (NCI/ADR-RES)	growth percent at 10 µM (T47D)	other results
CCN(CC)CCC(=O)Nc1ccc2c(c1)C(=O)c1cc(NC(=O)CCN(CC)CC)ccc1C2=O	-31.5%	3.39%	62.8%	62.4%	-60.4%	2.56%	82.8%	44.5%	35.2%	75.8%	1%	41%	103%	16.9%	57%	-23.8%	31.3%	71.1%	59.5%	68.6%	growth percent at 10 µM (NCI-H226): 49.9%; growth, % of control at 10 µM (KM12; values are per cent of control): 21.8%; growth percent at 10 µM (OVCAR-4): 24.9%; growth percent at 10 µM (OVCAR-5): 33.6%; growth percent at 10 µM (SK-OV-3): 44%; growth percent at 10 µM (HL-60): 14%; growth percent at 10 µM (A498): -38.8%; growth percent at 10 µM (ACHN): 11.1%; growth percent at 10 µM (HCT-29): 3.3%; growth percent at 10 µM (NCI-H522): 28%; residual activity [4]: 84%; residual activity [5]: 76%; residual activity [6]: 37%
O=C1c2ccc(NC(=O)C3CC3)cc2C(=O)c2cc(NC(=O)C3CC3)ccc21	95.5%	90.3%	98.9%	91.8%	16.9%	109%	75.7%	81%	95.1%	98.8%	43%	36%	60%	105%	92.5%	119%	97%	97.3%	90.8%	79.8%	growth percent at 10 µM (NCI-H226): 101%; growth percent at 10 µM (KM12): 92.7%; growth percent at 10 µM (OVCAR-4): 97.5%; growth percent at 10 µM (OVCAR-5): 112%; growth percent at 10 µM (SK-OV-3): 93.2%; growth percent at 10 µM (HL-60): 62.5%; growth percent at 10 µM (A498): 92.3%; growth percent at 10 µM (ACHN): 86.7%; growth percent at 10 µM (HCT-29): 106%; growth percent at 10 µM (HCC 2998): 132%; growth percent at 10 µM (NCI-H522): 89.4%; residual activity [5]: 80%
CC(=O)Nc1ccc2c(c1)C(=O)c1cc(NC(C)=O)ccc1C2=O	96.4%	99%	105%	111%	30.1%	118%	109%	101%	114%	94.4%	55%	83%	106%	103%	93.3%	133%	104%	109%	114%	96.2%	growth percent at 10 µM (KM12): 106%; growth percent at 10 µM (OVCAR-4): 104%; growth percent at 10 µM (OVCAR-5): 102%; growth percent at 10 µM (SK-OV-3): 101%; growth percent at 10 µM (HL-60): 38.7%; growth percent at 10 µM (A498): 116%; growth percent at 10 µM (ACHN): 96.9%; growth percent at 10 µM (HCT-29): 107%; growth percent at 10 µM (HCC 2998): 105%; growth percent at 10 µM (NCI-H522): 93.6%; residual activity [4]: 123%; residual activity [5]: 97%; residual activity [6]: 117%

Source: ChEMBL document CHEMBL1155063 (Bioorg Med Chem, 2008)
